# Laboratory results taken from ChEMBL document CHEMBL1133118 (J Med Chem, 2000).
# pIC50, pKi: −log10 of the molar value.
# Columns and labels:
# Adenosine receptor A2a [1] = target: T1, Adenosine receptor A2a (Homo sapiens, UniProt P29274); assay: Displacement of [3H]-SCH- 58261 from human adenosine A2A receptor expressed in CHO cells; range 70-130; type: cell-based
# How it was run: (§1)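 Membranes from CHO cells stably expressing human A2A receptor, grown in DMEM/F12 without nucleosides, resuspended in 50 mM Tris HCl, 10 mM MgCl2, pH 7.4; 50 μg protein/assay. Competition with [3H]SCH 58261 at 6–8 or more compound concentrations, 60 min at 25 °C; nonspecific binding with 50 μM NECA. Filtration on GF/B filters, scintillation counting; n=3-6.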
# Adenosine receptor A3 [2] = target: T2, Adenosine receptor A3 (Homo sapiens, UniProt P0DMS8); assay: Displacement of [3H]MRE3008-F20 from human adenosine A3 receptor expressed in CHO cells; range 0.52-0.68; type: cell-based
# T2 sequence (P0DMS8 whole entry): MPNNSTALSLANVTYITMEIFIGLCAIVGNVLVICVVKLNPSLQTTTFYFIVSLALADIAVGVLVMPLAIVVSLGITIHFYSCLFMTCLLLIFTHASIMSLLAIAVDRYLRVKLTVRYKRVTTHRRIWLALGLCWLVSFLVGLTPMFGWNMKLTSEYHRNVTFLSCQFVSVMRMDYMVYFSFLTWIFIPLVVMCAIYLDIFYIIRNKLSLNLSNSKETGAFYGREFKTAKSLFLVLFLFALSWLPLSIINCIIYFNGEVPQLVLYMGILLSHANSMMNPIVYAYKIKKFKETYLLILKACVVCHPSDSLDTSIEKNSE
# Adenosine receptor A2b [3] = target: T3, Adenosine receptor A2b (Homo sapiens, UniProt P29275); assay: Displacement of [3H]DPCPX from Adenosine A2b receptor expressed in […]; range 56-89; type: cell-based
# T3 sequence (P29275 whole entry): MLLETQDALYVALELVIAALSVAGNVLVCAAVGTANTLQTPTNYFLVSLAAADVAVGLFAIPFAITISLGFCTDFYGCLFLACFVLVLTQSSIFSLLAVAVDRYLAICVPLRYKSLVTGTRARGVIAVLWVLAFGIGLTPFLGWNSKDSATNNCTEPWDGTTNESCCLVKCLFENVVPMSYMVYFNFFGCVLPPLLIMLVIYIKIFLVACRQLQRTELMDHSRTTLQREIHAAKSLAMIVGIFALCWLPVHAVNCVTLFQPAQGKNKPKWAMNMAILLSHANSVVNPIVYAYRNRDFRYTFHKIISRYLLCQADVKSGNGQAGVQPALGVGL
# Adenosine receptor A1 [4] = target: T4, Adenosine receptor A1 (Homo sapiens, UniProt P30542); assay: Displacement of [3H]-DPCPX from human adenosine A1 receptor expressed in CHO cells; range 213-281; type: cell-based
# T4 sequence (P30542 whole entry): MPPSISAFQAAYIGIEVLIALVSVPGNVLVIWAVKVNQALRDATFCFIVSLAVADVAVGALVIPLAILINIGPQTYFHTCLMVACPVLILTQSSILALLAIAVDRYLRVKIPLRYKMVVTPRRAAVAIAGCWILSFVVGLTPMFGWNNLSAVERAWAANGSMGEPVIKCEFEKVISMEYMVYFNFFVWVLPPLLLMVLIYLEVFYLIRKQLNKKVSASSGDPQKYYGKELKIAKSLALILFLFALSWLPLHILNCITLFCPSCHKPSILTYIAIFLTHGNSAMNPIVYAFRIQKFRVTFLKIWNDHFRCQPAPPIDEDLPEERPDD
# Adenosine receptor A3 [5] = target: T2, Adenosine receptor A3; assay: Inhibition of cAMP accumulation in CHO cells expressing human adenosine A3 receptor; range 3.0-6.9; type: functional, cell-based
# [6] = target: Adenosine receptors; A1 & A3 (Homo sapiens) (UniProt P30542+P0DMS8); assay: Ratio of binding affinity of human A1 receptor to that of human A3 receptor; type: protein assay
# How it was run: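 Ki ratio from displacement in CHO membranes, 6–8 concentrations, n=3-6, filtration counting. A1: 1 nM [3H]DPCPX, 50 μg protein, 120 min at 25 °C, nonspecific with 10 μM CHA. A3: 1 nM [3H]MRE3008-F20, 50 μg protein, Tris/10 mM MgCl2 pH 7.4, 120 min at 4 °C, nonspecific with 1 μM MRE3008-F20.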
# [7] = target: Adenosine receptors; A2b & A3 (Homo sapiens) (UniProt P29275+P0DMS8); assay: Ratio of binding affinity of human A2B receptor to that of human A3 receptor; type: protein assay
# How it was run: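 Ki ratio, n=3-6, 6–8 concentrations. A2B in HEK-293 membranes (20 μg): 40 nM [3H]DPCPX, 50 mM Tris HCl, 10 mM MgCl2, 1 mM EDTA, 0.1 mM benzamidine pH 7.4, 2 IU/mL adenosine deaminase, 60 min at 25 °C, nonspecific with 100 μM NECA. A3 in CHO membranes (50 μg): 1 nM [3H]MRE3008-F20, 120 min at 4 °C.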
# [8] = target: T5, Adenosine receptor A3 (Homo sapiens) (UniProt P0DMS8); conditions: CHO, 1 uM
# T5 sequence (whole entry): T2 sequence (P0DMS8 whole entry)
# Adenosine receptor A1 [9] = target: T4, Adenosine receptor A1; assay: Displacement of [3H]DPCPX from human adenosine A1 receptor expressed in CHO cells; range 327-462; type: cell-based
# Adenosine receptor A2a [10] = target: T1, Adenosine receptor A2a; assay: Displacement of [3H]-SCH- 58261 from human adenosine A2A receptor expressed in CHO cells; range 3420-3788; type: cell-based
# Adenosine receptor A2b [11] = target: T3, Adenosine receptor A2b; assay: Displacement of [3H]DPCPX from Adenosine A2b receptor expressed in […]; range 1681-1961; type: cell-based
# [12] = target: T5, Adenosine receptor A3 (Homo sapiens); assay: Percentage of blockade by 1 uM of the inhibition by 100 nM IB-MECA-inhibited cAMP accumulation in CHO cells expressing human adenosine A3 receptor.; type: functional, cell-based
# How it was run: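 CHO cells stably expressing human A3 receptor; membranes in 50 mM Tris HCl, 10 mM MgCl2, 1 mM EDTA pH 7.4 with 5 μM GTP, 0.5 mM […] and 2.0 IU/mL adenosine deaminase. Preincubated 10 min at 37 °C, then IB-MECA (100 nM) and/or antagonist with 1 mM ATP and 10 μM forskolin for 10 min. Boiled 2 min. cAMP read by [3H]cAMP competition with adrenal binding protein.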
# Adenosine receptor A3 [13] = target: T2, Adenosine receptor A3; assay: biochemical
# Adenosine receptor A2b [14] = target: T3, Adenosine receptor A2b; assay: Displacement of [3H]DPCPX from Adenosine A2b receptor expressed in […]; range 183-278; type: cell-based
# Adenosine receptor A3 [15] = target: T2, Adenosine receptor A3; assay: Displacement of [3H]MRE3008-F20 from human adenosine A3 receptor expressed in CHO cells; range 51-70; type: cell-based
# Adenosine receptor A1 [16] = target: T4, Adenosine receptor A1; assay: Displacement of [3H]DPCPX from human adenosine A1 receptor expressed in CHO cells; range 885-1163; type: cell-based
# Adenosine receptor A2a [17] = target: T1, Adenosine receptor A2a; assay: Displacement of [3H]-SCH- 58261 from human adenosine A2A receptor expressed in CHO cells; range 632-1003; type: cell-based; how it was run: as §1
# Adenosine receptor A3 [18] = target: T2, Adenosine receptor A3; assay: Displacement of [3H]MRE3008-F20 from human adenosine A3 receptor expressed in CHO cells; range 2.13-3.62; type: cell-based
# [19] = target: T5, Adenosine receptor A3 (Homo sapiens); conditions: CHO, 1 uM; remark: listed apart in the source
# Adenosine receptor A2b [20] = target: T3, Adenosine receptor A2b; assay: Displacement of [3H]DPCPX from Adenosine A2b receptor expressed in HEK-293 cells; range 432-469
# Adenosine receptor A2a [21] = target: T1, Adenosine receptor A2a; assay: Displacement of [3H]-SCH- 58261 from human adenosine A2A receptor expressed in CHO cells; range 17-24; type: cell-based
# How it was run: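 CHO membranes expressing human A2A receptor (50 μg protein) in 50 mM Tris HCl, 10 mM MgCl2, pH 7.4, competed against [3H]SCH 58261. At least 6–8 test concentrations were used, with 60 min incubation at 25 °C. Nonspecific binding defined by 50 μM NECA; n=3-6.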
# Adenosine receptor A1 [22] = target: T4, Adenosine receptor A1; assay: Displacement of [3H]DPCPX from human adenosine A1 receptor expressed in CHO cells; range 123-160; type: cell-based
# Adenosine receptor A3 [23] = target: T2, Adenosine receptor A3; assay: biochemical; remark: listed apart in the source
# Adenosine receptor A2b [24] = target: T3, Adenosine receptor A2b; assay: Displacement of [3H]DPCPX from Adenosine A2b receptor expressed in HEK-293 cells; range 44-58
# T1 sequence (P29274 whole entry): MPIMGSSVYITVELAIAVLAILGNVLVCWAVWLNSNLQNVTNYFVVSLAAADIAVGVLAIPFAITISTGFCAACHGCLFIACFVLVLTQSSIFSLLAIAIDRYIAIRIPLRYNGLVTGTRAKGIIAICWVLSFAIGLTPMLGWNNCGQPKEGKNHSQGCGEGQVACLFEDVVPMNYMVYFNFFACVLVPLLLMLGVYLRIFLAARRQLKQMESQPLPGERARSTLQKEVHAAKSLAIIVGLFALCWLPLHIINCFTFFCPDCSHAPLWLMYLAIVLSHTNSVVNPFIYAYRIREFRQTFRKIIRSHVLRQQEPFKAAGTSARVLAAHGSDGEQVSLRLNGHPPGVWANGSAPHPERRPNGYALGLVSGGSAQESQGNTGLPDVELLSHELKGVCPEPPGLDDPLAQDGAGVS
smiles,measurement,setting,value
CCCCn1cc2c(nc(NC(=O)Nc3cccc(Cl)c3)n3nc(-c4ccco4)nc23)n1,pKi,Adenosine receptor A2a [1],7.02
same,pKi,Adenosine receptor A3 [2],9.22
same,pKi,Adenosine receptor A2b [3],7.15
same,pKi,Adenosine receptor A1 [4],6.61
same,pIC50,Adenosine receptor A3 [5],8.35
same,Ratio,[6],408
same,Ratio,[7],116
same,inhibition,[8],85%
O=C(Nc1cccc(Cl)c1)Nc1nc2nn(CCc3cc(Br)c(Br)cc3Br)cc2c2nc(-c3ccco3)nn12,pKi,Adenosine receptor A1 [9],6.41
same,pKi,Adenosine receptor A2a [10],5.44
same,pKi,Adenosine receptor A2b [11],5.74
same,Ratio,[6],5.5
same,Ratio,[7],26
same,inhibition,[12],32%
same,pKi,Adenosine receptor A3 [13],7.15
O=C(Nc1cccc(Cl)c1)Nc1nc2nn(CCCc3ccccc3)cc2c2nc(-c3ccco3)nn12,pKi,Adenosine receptor A2b [14],6.65
same,pKi,Adenosine receptor A3 [15],7.22
same,Ratio,[6],25
same,Ratio,[7],3.7
same,inhibition,[12],39%
CC(C)(C)n1cc2c(nc(NC(=O)Nc3cccc(Cl)c3)n3nc(-c4ccco4)nc23)n1,pKi,Adenosine receptor A1 [16],5.99
same,pKi,Adenosine receptor A2a [17],6.10
same,pKi,Adenosine receptor A3 [18],8.56
same,Ratio,[6],365
same,Ratio,[7],162
same,inhibition,[19],70%
same,pKi,Adenosine receptor A2b [20],6.35
Nc1nc2n[nH]cc2c2nc(-c3ccco3)nn12,pKi,Adenosine receptor A2a [21],7.70
same,pKi,Adenosine receptor A1 [22],6.85
same,Ratio,[6],0.4
same,Ratio,[7],0.15
same,inhibition,[12],24%
same,pKi,Adenosine receptor A3 [23],6.46
same,pKi,Adenosine receptor A2b [24],7.29
